Measurements from article PMC5652303 (European journal of medicinal chemistry, 2017).
Several values for one entry are separate records, joined by “and”; a condition that tells them apart may be missing. Identical values can stand only once.

Assays:
normal lymphocytes = experiment: Viability of normal lymphocytes, annexin/PI binding assay; format: cell-based, human; conditions: healthy donors (n=2), 10 µM, 24 hours
Summary of the method: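 Lymphocytes were separated from healthy donors' peripheral blood on a Ficoll-hypaque gradient and suspended in RPMI with 10% autologous plasma. After compound exposure, the percentage of viable cells was scored by annexin V/propidium iodide binding.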

[1] = test system: H2AX phosphorylation at Ser139; experiment: DNA damage response: H2AX phosphorylation in CLL lymphocytes, flow cytometry; format: cell-based, human; conditions: 10 µM, 24 hours
Summary of the method: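 Lymphocytes were isolated from CLL patients' peripheral blood on a Ficoll-hypaque gradient and held in RPMI with 10% autologous plasma. After compound exposure, cells were washed in PBS, fixed in ice-cold 70% ethanol and stored at −20 °C. They were then permeabilised, stained with FITC anti-H2AX Ser139 antibody, and analysed by flow cytometry.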

49-mer DNA duplex 25 = experiment: H2O2-induced DNA interstrand cross-link; format: biochemical; conditions: for DNA ICL cross-linking yield without H2O2: no H2O2, duplex 25, pH 8 phosphate buffer; for Kinetics of ICL formation: Time of completion: phosphate buffer pH 8; for ICL formation rate constant relative to 1a: rate constants of Table 1
Summary of the method: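 The 32P-labelled strand (0.5 µM) was annealed to 1.5 equiv of complement at 65 °C for 3 min in 10 mM potassium phosphate pH 7 with 100 mM NaCl, then cooled slowly overnight. Duplex, NaCl, potassium phosphate (pH 6–8), H2O2 and compound (100 µM–2 mM, in CH3CN) were incubated 24 h; some runs went 48 h. Reactions were quenched with 90% formamide loading buffer and run on 20% denaturing PAGE with phosphorimaging. Yields were corrected for the no-H2O2 control.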

[2] = Monomer reaction with H2O2 by NMR analysis; format: physicochemical; conditions: for Disappearance of starting materials: Time of completion / Disappearance of starting materials: kobs / QM formation: Time of completion / QM formation: kobs: DMSO/deuterated phosphate buffer pH 8 (3:2), with H2O2; for Time to completion of reaction with H2O2 (oxidative deboronation): phosphate buffer pH 8 in D2O/DMSO 2:3, SI Figures S14, 15, 17, 18
[3] = test system: ovarian cancer SKOV3 cell; experiment: Cytotoxicity in SKOV3 cells; format: cell-based; conditions: for IC50: Homo sapiens, SK-OV-3; for Cytotoxicity (initial test): SKOV3 cells
Summary of the method: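 Cells grown in RPMI 1640 with 5% FBS and 2 mM L-glutamine, seeded at 5,000–10,000 cells/well in 384-well plates, and left 2–3 h at 37 °C, 5% CO2. Compounds were made as 20 mM DMSO stocks and serially diluted 2-fold ten times, then added at 1:100. After 48 h, viability was read by CellTiter-Glo luminescence after 10 min at room temperature. IC50 came from four-parameter nonlinear regression.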

[4] = Chemical stability of the compounds; format: physicochemical; conditions: for Hydrolysis of the acetate group: NMR, phosphate buffer pH 8 in D2O/DMSO 2:3, before addition of H2O2
[5] = test system: 60 human cancer cell lines; experiment: NCI DTP in vitro cancer cell screen; format: cell-based; conditions: 10 µM, most of the 60 cell lines
Summary of the method: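 NCI DTP screen. Human tumour cell lines were grown in RPMI 1640 with 5% FBS and 2 mM L-glutamine. Cells were plated in 96-well plates at 5,000–40,000 cells/well, set by each line's doubling time, and treated at a single 10 µM dose.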

breast cancer MDA-MB-468 = experiment: Cytotoxicity towards tumor cells; format: cell-based; conditions: Homo sapiens, MDA-MB-468, 48 h

| SMILES | Toxicity to normal lymphocytes (normal lymphocytes) | Induction of DNA damage response (H2AX phosphorylation) [1] | DNA ICL cross-linking yield without H2O2 (49-mer DNA duplex 25; 2 mM compound, 37 °C) | Kinetics of ICL formation: Time of completion (49-mer DNA duplex 25) | Disappearance of starting materials: Time of completion [2] | Disappearance of starting materials: kobs [2] | QM formation: Time of completion [2] | QM formation: kobs [2] | IC50 [3] | Hydrolysis of the acetate group [4] | Cytotoxicity (initial test) [3] | Chemical stability [4] | further results |
| --- | --- | --- | --- | --- | --- | --- | --- | --- | --- | --- | --- | --- | --- |
| CC1(C)OB(c2c(CBr)cccc2CBr)OC1(C)C [1a] | no significant toxicity | induction of DNA damage response | 0% | 600 min | 60 min | 39.0 ± 1.5 10^−5 s^−1 | 60 min | 9.5 ± 0.2 10^−5 s^−1 | 6.3 µM | – | – | – | – |
| CC(=O)OCc1cccc(COC(C)=O)c1B1OC(C)(C)C(C)(C)O1 [1b, (2-(4,4,5,5-Tetramethyl-1,3,2-dioxaborolan-2-yl)-1,3-phenylene)bis(methylene) diacetate] | – | – | – | – | 240 min | 19.4 ± 1.2 10^−5 s^−1 | 240 min | – | – | hydrolyzed prior to addition of H2O2 | not cytotoxic | – | – |
| COc1cc(CBr)c(B2OC(C)(C)C(C)(C)O2)c(CBr)c1 [2a, 2-(2,6-Bis(bromomethyl)-4-methoxyphenyl)-4,4,5,5-tetramethyl-1,3,2-dioxaborolane] | no significant toxicity | induction of DNA damage response | – | 240 min | 42 min | 56.7 ± 4.3 10^−5 s^−1 | 50 min | 38.3 ± 2.2 10^−5 s^−1 | 5.2 µM | – | – | chemically stable | ICL formation rate constant relative to 1a (49-mer DNA duplex 25): 2–3 times; Growth percentage of most cell lines, single dose screening [5]: less than 50% |
| COc1cc(COC(C)=O)c(B2OC(C)(C)C(C)(C)O2)c(COC(C)=O)c1 [2b, (5-Methoxy-2-(4,4,5,5-tetramethyl-1,3,2-dioxaborolan-2-yl)-1,3-phenylene)bis(methylene) diacetate] | – | – | – | – | 480 min | 9.1 ± 0.6 10^−5 s^−1 | 480 min | – | – | hydrolyzed prior to addition of H2O2 | not cytotoxic | – | Time to completion of reaction with H2O2 (oxidative deboronation) [2]: not finished within one hour |
| COc1cc(OC)c(CBr)c(B2OC(C)(C)C(C)(C)O2)c1CBr [3a, 2-(2,6-Bis(bromomethyl)-3,5-dimethoxyphenyl)-4,4,5,5-tetramethyl-1,3,2-dioxaborolane] | – | – | 17 ± 3% and 17% | – | – | – | – | – | – | – | – | not stable and easily decomposed even at 0 °C | – |
| COc1c(CBr)c(B2OC(C)(C)C(C)(C)O2)c(CBr)c(OC)c1OC [4a, 2-(2,6-Bis(bromomethyl)-3,4,5-trimethoxyphenyl)-4,4,5,5-tetramethyl-1,3,2-dioxaborolane] | – | – | 0% | – | – | – | – | – | – | – | not cytotoxic | more stable than 3a | DNA ICL cross-linking yield with H2O2 (49-mer DNA duplex 25; 2 mM compound, 2 mM H2O2, duplex 25, pH 8 phosphate buffer, 37 °C): 0%; ICL yield after incubation of ICL products at pH 6 (49-mer DNA duplex 25; ICLs generated at pH 6, then incubated at pH 6, 37 °C, 24 h): remained unchanged; ICL yield after incubation of ICL products at pH 8 (49-mer DNA duplex 25; ICLs generated at pH 6, then incubated at pH 8, 37 °C, 24 h): 3.0 ± 0.5%; ICL yield of ICL products generated with 4a at pH 6 (49-mer DNA duplex 25; duplex 25, generated at pH 6, before further incubation): 16.6 ± 1.0%; DNA ICL product formation at pH 7 or higher pH (49-mer DNA duplex 25; with H2O2, pH 7 or higher): not formed |
| CC1(C)OB(c2c(CBr)cc(O)cc2CBr)OC1(C)C [5a, 3,5-Bis(bromomethyl)-4-(4,4,5,5-tetramethyl-1,3,2-dioxaborolan-2-yl)phenol] | no significant toxicity | induction of DNA damage response | – | 300 min | 40 min | 61.7 ± 3.2 10^−5 s^−1 | 40 min | 58.3 ± 4.3 10^−5 s^−1 | 3.8 µM | – | – | relatively stable | ICL formation rate constant relative to 1a (49-mer DNA duplex 25): 2–3 times |
| CC(=O)OCc1cc(O)cc(COC(C)=O)c1B1OC(C)(C)C(C)(C)O1 [5b, (5-Hydroxy-2-(4,4,5,5-tetramethyl-1,3,2-dioxaborolan-2-yl)-1,3-phenylene)bis(methylene) diacetate] | – | – | – | – | 480 min | 8.3 ± 0.5 10^−5 s^−1 | 480 min | – | – | hydrolyzed prior to addition of H2O2 | – | – | Time to completion of reaction with H2O2 (oxidative deboronation) [2]: not finished within one hour |
| O=C(O)CCCc1ccc(N(CCCl)CCCl)cc1 [Chlorambucil, chlorambucil] | – | – | – | – | – | – | – | – | – | – | – | – | IC50 (breast cancer MDA-MB-468): 34.4 µM |
| N[C@@H](Cc1ccc(N(CCCl)CCCl)cc1)C(=O)O [Melphalan, melphalan] | – | – | – | – | – | – | – | – | – | – | – | – | IC50 (breast cancer MDA-MB-468): 48.7 µM |
